In brackets after ≈: the same amount, converted by molar mass. Activity calls are given as the source filed them. The calls are words filed in the database; no cut-off is given here.
How the values were obtained:
DU-145 [1] = test: Cytotoxicity against human DU145 cells assessed as decrease in cell viability after 72 hrs by MTT assay; format: functional, cell-based; conditions: DU-145, 72 h
How it was run: (§1)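 Cells grown in RPMI 1640 with 10% FBS and penicillin/streptomycin at 37°C, 5% CO2. Seeded at 0.1×10⁶ cells/well (HCT-116: 0.7×10⁵). After 24 h, drug in DMSO added at […]; controls got DMSO. Exposure 72 h, with prostate lines read at 24, 72 and 96 h. Then MTT (0.5 mg/mL) for 3 h, formazan dissolved in DMSO, A595 expressed as % of control. IC50 by nonlinear regression from three independent experiments in triplicate.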

PC-3M [2] = test: Cytotoxicity against human PC3M cells assessed as decrease in cell viability after 72 hrs by MTT assay; format: functional, cell-based; how it was run: as §1
OVCAR-8 [3] = test: Cytotoxicity against human OVCAR8 cells assessed as decrease in cell viability after 72 hrs by MTT assay; format: functional, cell-based; conditions: OVCAR-8, 72 h; how it was run: as §1
PC-3 [4] = test: Cytotoxicity against human PC3 cells assessed as decrease in cell viability using compound loaded PLGA microcapsule after 24 hrs by MTT assay; format: functional, cell-based
How it was run: (§2)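 Drug-loaded PLGA microparticles suspended in PBS pH 7.4 and added at […], 24 h after seeding at 0.1×10⁶ cells/well (HCT-116: 0.7×10⁵). Medium RPMI 1640 with 10% FBS, 37°C, 5% CO2. Incubated 72 h, with DU145, PC3 and PC3M read at 24, 72 and 96 h. MTT 0.5 mg/mL for 3 h, formazan in DMSO, A595 as % of control. IC50 by nonlinear regression, three independent experiments in triplicate.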

PC-3 [5] = test: Cytotoxicity against human PC3 cells assessed as decrease in cell viability after 72 hrs by MTT assay; format: functional, cell-based; conditions: PC-3, 72 h; how it was run: as §1
PC-3M [6] = test: Induction of morphological changes in human PC3M cells at 5.4 uM using compound loaded PLGA microcapsule after 24 to 72 hrs by hematoxylin/eosin staining-based light microscopic method; format: functional, cell-based
How it was run: (§3)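 PC3M cells exposed to free or PLGA-encapsulated drug, then stained with hematoxylin/eosin and examined by light microscopy (400×) after 24, 48 and 72 h.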

SF-295 [7] = test: Cytotoxicity against human SF295 cells assessed as decrease in cell viability after 72 hrs by MTT assay; format: functional, cell-based; conditions: SF-295, 72 h; how it was run: as §1
DU-145 [8] = test: Cytotoxicity against human DU145 cells assessed as decrease in cell viability using compound loaded PLGA microcapsule after 24 hrs by MTT assay; format: functional, cell-based; how it was run: as §2
PC-3 [9] = test: Cytotoxicity against human PC3 cells assessed as decrease in cell viability after 96 hrs by MTT assay; format: functional, cell-based; how it was run: as §1
DU-145 [10] = test: Cytotoxicity against human DU145 cells assessed as decrease in cell viability using compound loaded PLGA microcapsule after 72 hrs by MTT assay; format: functional, cell-based; conditions: DU-145, 72 h; how it was run: as §2
DU-145 [11] = test: Cytotoxicity against human DU145 cells assessed as decrease in cell viability after 24 hrs by MTT assay; format: functional, cell-based; how it was run: as §1
PC-3M [12] = test: Cytotoxicity against human PC3M cells assessed as decrease in cell viability using compound loaded PLGA microcapsule after 96 hrs by MTT assay; format: functional, cell-based; how it was run: as §2
PC-3M [13] = test: Cytotoxicity against human PC3M cells assessed as decrease in cell viability after 24 hrs by MTT assay; format: functional, cell-based; how it was run: as §1
PC-3 [14] = test: Cytotoxicity against human PC3 cells assessed as decrease in cell viability using compound loaded PLGA microcapsule after 72 hrs by MTT assay; format: functional, cell-based; conditions: PC-3, 72 h; how it was run: as §2
PC-3 [15] = test: Cytotoxicity against human PC3 cells assessed as decrease in cell viability after 24 hrs by MTT assay; format: functional, cell-based; how it was run: as §1
PC-3M [16] = test: Cytotoxicity against human PC3M cells assessed as decrease in cell viability after 96 hrs by MTT assay; format: functional, cell-based; how it was run: as §1
HCT-116 [17] = test: Cytotoxicity against human HCT116 cells assessed as decrease in cell viability using compound loaded PLGA microcapsule after 72 hrs by MTT assay; format: functional, cell-based; conditions: HCT-116, 72 h; how it was run: as §2
OVCAR-8 [18] = test: Cytotoxicity against human OVCAR8 cells assessed as decrease in cell viability using compound loaded PLGA microcapsule after 72 hrs by MTT assay; format: functional, cell-based; conditions: OVCAR-8, 72 h; how it was run: as §2
PC-3M [19] = test: Induction of morphological changes in human PC3M cells at 11.2 uM after 24 to 72 hrs by hematoxylin/eosin staining-based light microscopic method; format: functional, cell-based; how it was run: as §3
PC-3M [20] = test: Cytotoxicity against human PC3M cells assessed as decrease in cell viability using compound loaded PLGA microcapsule after 72 hrs by MTT assay; format: functional, cell-based; how it was run: as §2
PBMC [21] = test: Cytotoxicity against human PBMC assessed as decrease in cell viability using compound loaded PLGA microcapsule after 72 hrs by Alamar blue assay; format: cell-based
How it was run: (§4)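 PBMC isolated from healthy volunteers' blood on Ficoll. Kept in RPMI 1640 with 20% FBS; proliferation induced with 3% phytohemagglutinin. Plated at 2×10⁴ cells/well; after 24 h, test material in PBS pH 7.4 added at […], controls got PBS. Treated 72 h, with Alamar Blue added for the final 24 h. Absorbance at 570 and 600 nm as % of control. IC50 by nonlinear regression from three independent experiments in triplicate.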

PBMC [22] = test: Cytotoxicity against human PBMC assessed as decrease in cell viability after 72 hrs by Alamar blue assay; format: cell-based; how it was run: as §4
HCT-116 [23] = test: Cytotoxicity against human HCT116 cells assessed as decrease in cell viability after 72 hrs by MTT assay; format: functional, cell-based; conditions: HCT-116, 72 h
How it was run: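 After 24 h, drug in DMSO added at […]; controls got DMSO. Exposure 72 h, with prostate lines read at 24, 72 and 96 h. Then MTT (0.5 mg/mL) for 3 h, formazan dissolved in DMSO, A595 expressed as % of control. IC50 by nonlinear regression from three independent experiments in triplicate.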

DU-145 [24] = test: Cytotoxicity against human DU145 cells assessed as decrease in cell viability after 96 hrs by MTT assay; format: functional, cell-based; how it was run: as §1
PC-3 [25] = test: Cytotoxicity against human PC3 cells assessed as decrease in cell viability using compound loaded PLGA microcapsule after 96 hrs by MTT assay; format: functional, cell-based; how it was run: as §2
SF-295 [26] = test: Cytotoxicity against human SF295 cells assessed as decrease in cell viability using compound loaded PLGA microcapsule after 72 hrs by MTT assay; format: functional, cell-based; conditions: SF-295, 72 h; how it was run: as §2
PC-3M [27] = test: Cytotoxicity against human PC3M cells assessed as decrease in cell viability using compound loaded PLGA microcapsule after 24 hrs by MTT assay; format: functional, cell-based; how it was run: as §2
DU-145 [28] = test: Cytotoxicity against human DU145 cells assessed as decrease in cell viability using compound loaded PLGA microcapsule after 96 hrs by MTT assay; format: functional, cell-based; how it was run: as §2

Question: `COc1cccc2c1C(=O)c1c(O)c3c(c(O)c1C2=O)C[C@@](O)(C(=O)CO)C[C@@H]3O[C@H]1C[C@H](N)[C@H](O)[C@H](C)O1` [DOXORUBICIN] was tested. Which IC50 (DU-145 [1]) did it give?
Answer: The IC50 was 0.153 µM.

Question: What about the IC50 (PC-3M [2]) of the same compound?
Answer: Its IC50 is 0.368 µM.

Question: And the IC50 (OVCAR-8 [3])?
Answer: The IC50 was 0.62 µM.

Question: What does the source list for `CC1(C)CC2=C(O1)c1ccccc1C(=O)C2=O` [NOR-BETA-LAPACHONE]?
Answer: Activity (PC-3 [4]): Active; IC50 (PC-3 [5]): 1.45 µM; Activity (PC-3M [6]): Active; IC50 (SF-295 [7]): 1.45 µM; Activity (DU-145 [8]): Active; Activity (PC-3 [9]): Active; IC50 (DU-145 [10]): 2.38 µM; Activity (DU-145 [11]): Active; IC50 (PC-3M [12]): 1.4 µg/mL (≈ 6.14 µM); IC50 (PC-3M [13]): 1.89 µg/mL (≈ 8.27 µM); IC50 (PC-3 [14]): 1.85 µM; Activity (PC-3 [15]): Active; IC50 (PC-3M [16]): 1.79 µg/mL (≈ 7.83 µM); IC50 (HCT-116 [17]): 7.48 µM; IC50 (OVCAR-8 [18]): 13.7 µM; Activity (PC-3M [19]): Active; IC50 (PC-3M [20]): 4.59 µM; IC50 (DU-145 [1]): 1.39 µM; IC50 (PBMC [21]): 10 µM; IC50 (PBMC [22]): 10 µM; IC50 (HCT-116 [23]): 1.57 µM; Activity (DU-145 [24]): Active; Activity (PC-3 [25]): Active; IC50 (PC-3M [2]): 8.97 µM; IC50 (OVCAR-8 [3]): 2.58 µM; IC50 (SF-295 [26]): 7.4 µM; IC50 (PC-3M [27]): 2.44 µg/mL (≈ 10.7 µM); Activity (DU-145 [28]): Active
